Assay outcomes as filed in PubChem.
Only some compounds are listed: those with a hit (about 0.79% of all), similar ones and a draw of the others.
mIAP activ: mouse IAP activation. muIAP, CDP-Star luminescence, 30 min; hits give high values; 1 = vehicle-only enzyme signal, 0 = enzyme-free wells. activation factor at 10 µM. 330,000 compounds, 0.24% hits. AID 2805;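 active = activation factor of at least 2 at 20 µM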
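System: mouse IAP enzyme. Reagent: CDP-Star chemiluminescent phosphatase substrate. Benchmarks: DMSO wells, no-enzyme wells. Times: 30 min enzyme-substrate-compound incubation at room temperature. Detection: luminescence from enzymatic CDP-Star hydrolysis. Doses: test compounds delivered from DMSO solution.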
bIAP inh: blocks bovine intestinal alkaline phosphatase activity; AID 1019; purified bovine IAP, CDP-star luminescence, 30 min; inhibition, % at 20 µM; 190,000 tested, under 10 active;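 active = over 50% inhibition of intestinal alkaline phosphatase at 20 µM in the single-dose screen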
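test system = bovine IAP enzyme | medium = DEA buffer 100 mM, pH 9.8, with MgCl2 1.0 mM, ZnCl2 0.02 mM | detection = luminescence | dosing = single compound dose of 20 µM, 2% DMSO final | incubation = 30 min reaction at room temperature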
bIAP act: intestinal alkaline phosphatase (bovine) activation; purified bovine IAP, CDP-star luminescence, 30 min; hits give high values; fold of DMSO-control signal, blank-subtracted; 200,000 compounds, 0.17% hits; activation factor at 20 µM;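 active = activation factor of 2 or more at 20 µM, a signal rise over negative controls twice the positive control's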
hIAP activ: increases human intestinal alkaline phosphatase activity. P09923. purified human IAP, CDP-Star luminescence, 30 min; hits give high values; 1 = vehicle-only enzyme, 0 = enzyme-free background. activation factor at 10 µM. 330,000 compounds, 0.16% hits. AID 2524;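 active = activation factor of the enzyme at least 2-fold when tested at 20 µM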
Target sequence (P09923 whole entry, looked up): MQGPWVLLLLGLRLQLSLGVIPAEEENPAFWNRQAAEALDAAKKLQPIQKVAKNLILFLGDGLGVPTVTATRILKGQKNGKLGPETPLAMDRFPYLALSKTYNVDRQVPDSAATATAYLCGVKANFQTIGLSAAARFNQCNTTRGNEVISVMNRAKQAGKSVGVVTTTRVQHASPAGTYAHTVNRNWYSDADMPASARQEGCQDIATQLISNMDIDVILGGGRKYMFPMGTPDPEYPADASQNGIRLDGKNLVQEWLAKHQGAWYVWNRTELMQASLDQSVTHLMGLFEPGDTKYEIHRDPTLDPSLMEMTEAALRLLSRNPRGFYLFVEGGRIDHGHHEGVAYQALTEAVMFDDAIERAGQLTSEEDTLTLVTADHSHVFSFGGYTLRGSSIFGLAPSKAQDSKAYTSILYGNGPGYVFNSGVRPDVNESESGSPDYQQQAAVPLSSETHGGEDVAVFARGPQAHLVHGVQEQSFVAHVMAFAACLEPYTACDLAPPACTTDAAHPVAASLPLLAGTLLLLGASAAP
hIAP inh: blocks human intestinal alkaline phosphatase | AID 2544 | P09923 | 330,000 compounds, 0.12% hits | purified IAP, CDP-Star luminescence, 30 min | inhibition, % at 10 µM;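 active = inhibition reaching a set limit with compound at 10 µM in the primary screen, cut at about 35% in these data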;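 note: plate controls were DMSO wells with enzyme for no effect and no-enzyme buffer wells for full effect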
mIAP inh: blocks mouse intestinal alkaline phosphatase; AID 2806; inhibition, % at 10 µM; purified mouse IAP, CDP-Star luminescence, 30 min; 330,000 compounds, 0.2% hits;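 active = inhibition of at least 40% at 10 µM in the primary screen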;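 note: plate controls were DMSO with enzyme for no effect and no enzyme wells for full effect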
hIAP act confirm: human IAP activation confirmation; 880 compounds, 10% hits; shares compounds with hIAP activ; purified IAP, CDP-Star luminescence, 30 min; hits give low values; AID 434926; activation (%Activity, negative = activation), % at 8.3 µM;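 active = at least twofold enzyme activation in any of six single-dose repeats, which the averaged readout prints as negative percent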
* hit, by the source's call; · = not tested or not shown.

SMILES	mIAP activ	bIAP inh	bIAP act	hIAP activ	hIAP inh	mIAP inh	hIAP act confirm
CCCCCN1CC(O)=C(c2nc3ccccc3[nH]2)C1=N	1.3	-12.6	1.1	2.11*	-111.4	-30.2	-45.4
C/C(=N\Nc1cccc(C(=O)O)c1)c1cc2ccccc2o1	1.06	1.1	1	1.05	-5.0	-6.2	·
CCCCn1c(O)c(N=Nc2ccccc2O)c2ccccc21	0.797	·	·	2.75*	-174.5	20.3	5.7
O=C(NCc1ccco1)c1ccccc1SCC(=O)N1CCCC1	0.939	·	·	0.86	14.0	6.1	·
CNC(=S)NNC(=O)c1cccn(Cc2cccc(Cl)c2)c1=O	0.818	-34.6	1.3	2.01*	-100.8	18.2	5.9
S=c1[nH]nc(COc2ccc(Cl)cc2)n1Cc1ccco1	1.06	26.7	0.7	0.934	6.6	-5.9	·
CC(C)(C)c1cccc(C2(O)C(=O)c3ccccc3C2=O)c1O	0.951	·	·	0.419	58.1*	4.9	5.0
c1ccc(-c2cc3c(ccc4nonc43)nn2)cc1	1.04	4.4	1	1.19	-18.9	-4.1	·
COc1cc(C(=O)NCCCNc2ccc([N+](=O)[O-])cc2)cc(OC)c1OC	0.866	-1.1	1	0.887	11.3	13.4	·
C/C(CC(=O)NCCc1ccccc1)=N\NC(=O)COc1ccc(Br)cc1	0.945	·	·	0.998	0.2	5.5	·
O=C(NNC(=O)c1nn(-c2ccc(F)cc2)ccc1=O)Nc1cccc(Cl)c1	0.837	·	·	0.601	39.9*	16.3	-28.0
CC(c1ccccc1)C(Cc1nc2ccccc2[nH]1)c1nc2ccccc2[nH]1 (stereo not given)	1.71	-306.1	4.1*	2.18*	-118.3	-70.6	6.2
O=C(CSc1nnc(NC2CC2)s1)NN1C(=O)NC2(CCCCC2)C1=O	1.11	·	·	1.06	-6.0	-11.3	·
COc1cc(C(=O)NCC(=O)N/N=C/c2ccc(-c3ccc([N+](=O)[O-])cc3)o2)cc(OC)c1OC	0.861	·	·	0.639	36.1*	13.9	18.7
CC(=O)NC(Cc1cccc(F)c1)C(=O)NC1CCN(C(=O)Nc2ccc(C)cc2)CC1 (stereo not given)	1.02	·	·	0.965	3.5	-2.0	·
O=C(N/N=C/c1ccc[nH]1)c1cccc(Br)c1	0.709	-55.8	1.6	0.993	0.7	29.1	·
CC(=O)Nc1ccc(Nc2ncnc3c2cnn3-c2ccccc2)cc1	0.917	-4.0	1	0.942	5.8	8.3	·
CCN(CC)c1ccc(N=Nc2nn(C)c(C)c2[N+](=O)[O-])cc1	0.673	23.6	0.8	0.534	46.6*	32.7	34.7
Cn1nccc1C(=O)N1CCN(c2ccccc2F)CC1	1.02	·	·	0.535	46.5*	-2.5	5.7
CCc1nc2c3cnn(-c4cc(Cl)ccc4C)c3ncn2n1	0.882	-4.2	1	0.274	72.6*	11.8	-31.0
CCOc1ccccc1NC(=O)COC(=O)CCOc1cc(C)ccc1C	1.02	·	·	1.02	-2.3	-2.3	·
COc1ccc(-c2coc(CCC(=O)N3CCN(c4cc(C)ccc4C)CC3)n2)cc1	1.13	·	·	·	·	-12.9	·
CC(C)N(Cc1nc2ccccc2[nH]1)C(C)C	1.01	2.9	1	0.909	9.1	-1.1	·
C[C@H](NC(=O)c1[nH]cnc1C(=O)Nc1ccon1)c1ccccc1	0.849	·	·	1.8	-79.6	15.1	·
CSC1=C(C#N)C(c2ccccc2Cl)C(C(C)=O)=C(C)N1 (stereo not given)	0.977	8.4	0.9	0.65	35.0*	2.3	-65.6
Cn1nc(C(=O)NNC(=O)CCOc2ccc(C(C)(C)C)cc2)c2ccccc2c1=O	0.965	·	·	2.15*	-114.5	3.5	-18.9
COc1cc(/C=C2/C(=O)NN(c3cccc(Cl)c3)C2=O)cc(OC)c1O	0.768	·	·	0.501	49.9*	23.2	9.1
O=c1/c(=C\c2ccc(O)cc2)sc2n1C(c1ccccc1)C(c1ccccc1)=NN=2 (stereo not given)	0.708	34.3	0.7	0.628	37.2*	29.2	-34.2
COc1cc(Cl)ccc1OCc1cc(C(=O)N2CCCCCCC2)no1	1.07	·	·	0.611	38.9*	-7.3	34.5
O=C(O)c1ccccc1C(=O)NCCCn1ccnc1	1.13	·	·	1.42	-42.3	-12.9	·
